Screening data from PubChem BioAssay.
Pf Dd2 inh = inhibitors of Plasmodium falciparum Dd2 growth. P. falciparum Dd2 growth, SYBR Green, 72 h; hits give low values. activity change, % at 10 µM. 94,000 compounds, 2.3% hits. AID 1159554; in the data active = activity change below about -80%; inconclusive = no clear call, values can overlap the other calls
IDH1 R132H inh = IDH1 R132H (human) inhibition. O75874. 70,000 compounds, 0.18% hits. inhibition, % at 10 µM. IDH1 R132H reductase, diaphorase/resazurin fluorescence, 60 min; in the data active = inhibition above about 34%; inconclusive = no clear call, values can overlap the other calls; inactive = below about 11%;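 note: 0% = DMSO and 100% = no enzyme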
Target sequence (O75874 whole entry R132H): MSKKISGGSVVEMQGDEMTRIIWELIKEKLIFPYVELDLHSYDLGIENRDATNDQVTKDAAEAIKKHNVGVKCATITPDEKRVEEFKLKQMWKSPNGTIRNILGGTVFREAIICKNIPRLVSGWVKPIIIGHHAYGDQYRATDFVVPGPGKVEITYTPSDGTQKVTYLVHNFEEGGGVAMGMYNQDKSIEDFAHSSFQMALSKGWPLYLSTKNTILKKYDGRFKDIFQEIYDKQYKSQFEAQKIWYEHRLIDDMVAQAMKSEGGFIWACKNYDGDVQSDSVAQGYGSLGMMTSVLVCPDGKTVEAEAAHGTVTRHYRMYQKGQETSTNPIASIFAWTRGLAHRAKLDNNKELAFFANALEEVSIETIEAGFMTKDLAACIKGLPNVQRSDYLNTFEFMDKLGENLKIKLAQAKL
Tcruzi prolif = inhibitors of T. cruzi proliferation | T. cruzi beta-gal in NIH3T3, GalScreen luminescence, 90 h | inhibition, % at 8.34 µM | 77,000 compounds, 5.9% hits;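 active = mean inhibition above about 93%, with at least 55% of replicates each passing it, limit read from the data, passing the limit was not always enough; inconclusive = only one of those two conditions holds; inactive = neither condition holds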
KDM4C inh = blocks human GASC-1 (KDM4C) demethylase activity | Q9H3R0 | GST-KDM4C 2-372, H3K9me3 peptide, LANCE TR-FRET | inhibition, % at 12.5 µM | 96,000 compounds, 0.15% hits;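 active = mean replicate inhibition above about 25%, with at least 55% of replicates also reaching it, limit read from the data, passing the limit was not always enough; inconclusive = only one of those two conditions met; inactive = neither condition met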
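material = GST-tagged GASC-1 (JMJD2C) catalytic fragment, aa 2-372 | amount = enzyme final amount 10 nM | medium = HEPES buffer, pH 7.5, plus ascorbate | also added = H3K9me3 peptide substrate, Fe(II), 2-oxoglutarate | dosing = single dose | times = 30 min demethylation and 1 h detection at room temperature | detection = LANCE TR-FRET | read-out basis = Fall in 671/618 emission ratio as inhibition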
Active calls of the source: *; u = inconclusive; x = no result shown. Shown are actives, neighbours in structure and some others; about 5.8% of the full set was active somewhere.

SMILES | Pf Dd2 inh | IDH1 R132H inh | Tcruzi prolif | KDM4C inh
O=C(NCCN1CCCCC1)[C@@H]1[C@@H](CO)[C@@H]2Cn3c(cccc3=O)[C@H]1N2C(=O)C1CCCCC1 | 9.2 | x | 62.7 | -1.5
CCS(=O)(=O)N1CC2(C1)CN(S(=O)(=O)c1cccc(OC)c1)[C@@H](CO)c1[nH]c3cc(OC)ccc3c12 | -84.2* | x | x | -0.6
COc1cc(Cc2nccc3cc(OC)c(OC)cc23)c(NC(=O)c2cccc(Br)c2)cc1OC | x | -0.6 | x | x
C[C@@H]1CCCCO[C@H](CN(C)C(=O)Nc2ccc(C(F)(F)F)cc2)[C@H](C)CN([C@H](C)CO)C(=O)c2cc(NC(=O)Nc3cccc4ccccc34)ccc2O1 | -87.1* | x | 77.8 | -1.7
COc1ccc(S(=O)(=O)N2CCCCN3[C@H](C2)[C@@H](c2ccc(C#CCC(C)C)cc2)[C@@H]3CO)cc1 | -18.0 | x | 64.9 | -0.4
COc1ccc(S(=O)(=O)Nc2ccc3c(c2)CC(=O)N([C@H](C)CO)C[C@H](C)[C@@H](CN(C)S(=O)(=O)c2ccc(F)cc2)O3)cc1 | -50.1 | -3.5 | 8.9 | 27.1*
COc1cccc(NC(=O)N(C)C[C@H]2Oc3cc(C#Cc4ccccc4)ccc3S(=O)(=O)N([C@@H](C)CO)C[C@H]2C)c1 | u | 0.1 | 120.1* | 0.4
C[C@H](CO)N1C[C@H](C)[C@@H](CN(C)C(=O)CN(C)C)Oc2cc(C#CCN(C)C)ccc2S1(=O)=O | 8.0 | -2.6 | -2.4 | 5.0
Cn1cnc(S(=O)(=O)N2CCCCN3[C@H](CO)[C@@H](c4ccc(-c5ccc(F)cc5)cc4)[C@H]3C2)c1 | 40.2 | x | -22.7 | 0.1
COc1ccc2c3c([nH]c2c1)[C@H](CO)N(C(=O)CN(C)C)CC31CN(CC2CCOCC2)C1 | 10.0 | x | x | -0.8
CN(C)CC(=O)N1[C@H](C(=O)NC2CCC2)[C@@H](CO)[C@@H]2Cn3c(ccc(-c4cccc(F)c4)c3=O)[C@@H]21 | 7.4 | x | 35.5 | 2.8
Cc1noc(C)c1S(=O)(=O)Nc1ccc2c(c1)CC(=O)N([C@H](C)CO)C[C@H](C)[C@@H](CN(C)Cc1ccc(C(=O)Nc3ccccc3N)cc1)O2 | -73.5 | -1.2 | x | -0.7
Cc1cc(I)ccc1NC(=O)CN(c1cc(Cl)ccc1C)S(C)(=O)=O | x | 0.1 | x | x
C[C@@H]1CCCCO[C@H](CN(C)C(=O)Nc2ccc(F)cc2)[C@@H](C)CN([C@H](C)CO)C(=O)c2cc(NC(=O)Nc3cccc4ccccc34)ccc2O1 | -23.3 | x | 72.4 | -1.3
C[C@@H]1CN([C@@H](C)CO)C(=O)c2c(c3ccccc3n2C)-c2ccccc2CO[C@@H]1CN(C)C(=O)N[C@H](C)c1ccccc1 | -22.1 | -0.2 | 35.8 | -1.4
CN(C(=O)CSc1nnc(N)s1)c1ccccc1 | x | -0.4 | x | x
C=C1C2CCC3[C@]4(C)CCC[C@@](C)(C(=O)O)C4CC[C@]3(C2)[C@H]1OC(C)=O (stereo not given in full) | x | 0.2 | x | x
COc1ccc2c3c([nH]c2c1)[C@H](CO)N(S(=O)(=O)c1cn(C)cn1)CC31CCN(CC2CCCCC2)CC1 | -84.9* | x | x | -1.5
COc1ccc2c3c(n(C)c2c1)[C@@H](CO)N(C(=O)C1CCC1)CC31CCN(C(=O)Nc2cccc(F)c2)CC1 | -85.8* | x | x | -1.2
C[C@@H]1CN([C@H](C)CO)C(=O)c2cc(C#CCc3ccccc3)cnc2O[C@@H]1CN(C)CC1CC1 | -81.4* | -2.1 | 25.9 | -1.4
C[C@H]1CN([C@@H](C)CO)C(=O)c2c(c3ccccc3n2C)-c2ccccc2CO[C@@H]1CN(C)C(=O)c1cc(Cl)cc(Cl)c1 | u | x | x | -1.3
CCCC#Cc1cnc2c(c1)C(=O)N([C@H](C)CO)C[C@H](C)[C@@H](CN(C)Cc1cccnc1)O2 | -23.6 | 99.6* | -3.6 | 63.7*
c1coc(-c2nn3c(C4COc5ccccc5O4)nnc3s2)c1 (stereo not given) | x | 0.2 | x | x
COc1ccc(S(=O)(=O)N2CC3(CN(C(=O)CN(C)C)[C@H](CO)c4c3c3ccc(OC)cc3n4C)C2)cc1 | -84.1* | x | x | -0.5
CN(C)C(=O)C[C@H]1C[C@@H]2c3cc(N(C)C)ccc3O[C@@H]2[C@@H](CO)O1 | 0.2 | -13.2 | -10.5 | 33.5*
SMILES | Pf Dd2 inh | IDH1 R132H inh | Tcruzi prolif | KDM4C inh
CS(=O)(=O)N(CC(=O)Nc1ccc(Br)cc1)c1cc(Cl)cc(Cl)c1 | x | 0.1 | x | x
C[C@@H]1CN([C@@H](C)CO)C(=O)c2cc(C#Cc3ccccc3)cnc2O[C@H]1CN(C)C(=O)CCN1CCCCC1 | -87.6* | 0.0 | 56.6 | 0.3
C/C=C/c1ccc2c(c1)O[C@H](CN(C)C(=O)Nc1cc(F)ccc1F)[C@@H](C)CN([C@H](C)CO)S2(=O)=O | -33.1 | 3.2 | 28.0 | -1.9
CC(C)NC(=O)Nc1ccc2c(c1)CC(=O)N([C@@H](C)CO)C[C@@H](C)[C@H](CN(C)Cc1ccncc1)O2 | 2.6 | 43.0* | x | 1.2
COc1ccccc1OCC(=O)Nc1ccccc1C(=O)N1C(C)CCCC1C (stereo not given) | x | -0.6 | x | x
CC1(C)CC(=O)C2=C(C1)N(c1ccccc1)C(=O)C2(NC(=O)c1cccnc1)C(F)(F)F (stereo not given) | x | 0.3 | x | x
COc1ccc(NC(=O)CN2C(=O)COc3ccc(Cl)cc32)cc1 | x | -0.6 | x | x
COc1ccc2c3c([nH]c2c1)[C@@H](CO)N(C(=O)CN(C)C)CC31CN(CC2CCCC2)C1 | -86.3* | x | x | -0.8
COc1cccc(NC(=O)N(C)C[C@@H]2Oc3cc(C#Cc4ccccc4)ccc3S(=O)(=O)N([C@@H](C)CO)C[C@H]2C)c1 | -67.7 | x | 125.2* | -1.6
C[C@H]1CCCCO[C@@H](CN(C)C(=O)Cc2ccccc2)[C@@H](C)CN([C@@H](C)CO)C(=O)c2cc(NS(=O)(=O)c3ccccc3)ccc2O1 | -57.5 | 0.9 | x | 1.5
COc1ccc2c3c([nH]c2c1)[C@@H](CO)N(C(=O)Nc1ccc(F)cc1)CC31CCN(S(=O)(=O)c2ccc(C)cc2)CC1 | -71.2 | x | x | 0.6
N=C1C(c2nc3ccccc3s2)=C(O)CN1CCCN1CCOCC1 | x | 0.1 | x | x
C[C@@H]1CCCCO[C@@H](CN(C)C(=O)Nc2cccc3ccccc23)[C@H](C)CN([C@H](C)CO)C(=O)c2cc(NC(=O)Nc3ccc(C(F)(F)F)cc3)ccc2O1 | -47.2 | x | 109.4* | -0.1
Cc1cc(O)c2c(c1)C(=O)c1cc(OC3OC(COC(=O)CC(=O)O)C(O)C(O)C3O)cc(O)c1C2=O (stereo not given) | x | -1.5 | x | x
O=C1O[C@@H](c2ccccc2)[C@@H](c2ccccc2)N2[C@@H](c3ccc(O)cc3)[C@]3(C(=O)Nc4ccccc43)[C@@H](C(=O)N3CCN(c4ncccn4)CC3)[C@H]12 | x | 0.4 | x | x
COc1ccc2c3c([nH]c2c1)[C@H](CO)N(C(=O)CN(C)C)CC31CCN(Cc2ccccc2)CC1 | -82.0* | x | x | -0.2
CO[C@@H]1CN(C)C(=O)c2cc(NC(=O)c3nc4ccccc4s3)ccc2OC[C@@H](C)N(Cc2ccccc2)C[C@H]1C | -85.5* | 0.0 | x | -0.9
CC(C)(C)c1ccc(S(=O)(=O)NCC(=O)Nc2cccc(Cl)c2)cc1 | x | 0.3 | x | x
CN(C)C(=O)C[C@@H]1C[C@@H]2c3cc(NC(=O)Nc4ccccc4F)ccc3O[C@@H]2[C@@H](CO)O1 | 12.5 | 38.5* | 3.2 | 36.2*
O=S(=O)(c1ccccc1)N1CCCCN2[C@H](CO)[C@@H](c3ccc(C#Cc4ccccc4)cc3)[C@@H]2C1 | 18.6 | x | 82.9 | x
CCS(=O)(=O)N1CCC2(CC1)CN(S(=O)(=O)c1ccc(C)cc1)[C@@H](CO)c1[nH]c3cc(OC)ccc3c12 | -89.5* | x | x | -3.6
